# Assay results: ChEMBL document CHEMBL5724801, “EUbOPEN Chemogenomics Library - Multiplex” (2024)
# Values joined by “and” are separate entries in the source; they are usually repeats but may differ in a detail not shown here. Equal values may be shown once.
# System: Fibroblast
# Experiment: Multiplex assay against human fibroblast
# Assay type: toxicity, cell-based
# Procedure, shortened: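 Values for tubulin, mitochondrial-mass and membrane-permeability phenotypes are per cents of cells with healthy nuclei. These cells were identified by CellPathfinder machine-learning gating of live cells that had been stained at seeding with Hoechst33342, BioTracker Green Microtubule Cytoskeleton Dye, MitoTracker Red and Annexin V Alexa Fluor 680 and imaged on a CQ1 microscope at 37°C and 5% CO2 after compound addition. The gating first set Hoechst high-intensity objects apart from normal cells, then split normal cells into healthy, pyknosed or fragmented nuclei, and pyknosed cells into mitotic or apoptotic.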
# [1] = 12 h, 1 µM, compound concentration 1 uM
# [2] = 12 h, 10 µM, compound concentration 10 uM
# [3] = 24 h, 1 µM, compound concentration 1 uM
# [4] = 24 h, 10 µM, compound concentration 10 uM
# [5] = 48 h, 1 µM, compound concentration 1 uM
# [6] = 48 h, 10 µM, compound concentration 10 uM
smiles,measurement,setting,value
Cc1cccc(F)c1C(=O)Nc1cnc(-c2cc3c(cc2Cl)OC(F)(F)O3)cn1 [ZEGOCRACTIN],Population Apoptotic (%),[1],6.56% and 18.18%
same,Population Fragmented Nuclei (%),[1],12.97% and 3.23%
same,Population Healthy Nuclei (%),[1],61.51% and 79.03%
same,Population Hoechst High Intensity Objects (%),[1],0%
same,Population Membrane Permeable-Phenotype (%),[1],2.04%
same,Population Mitochondria Different-Phenotype (%),[1],8.16%
same,Population Mitotic Cells (%),[1],93.44% and 81.82%
same,Population Normal (%),[1],100%
same,Population Pyknosed Nuclei (%),[1],25.52% and 17.74%
same,Population Tubulin-Different-Phenotype (%),[1],17.01% and 13.61%
same,Total Cell Count,[1],239 and 186
same,Population Apoptotic (%),[2],8.93% and 22.86%
same,Population Fragmented Nuclei (%),[2],13.11% and 8.77%
same,Population Healthy Nuclei (%),[2],56.28% and 70.76%
same,Population Hoechst High Intensity Objects (%),[2],0%
same,Population Membrane Permeable-Phenotype (%),[2],3.88% and 4.96%
same,Population Mitochondria Different-Phenotype (%),[2],17.48% and 19.01%
same,Population Mitotic Cells (%),[2],91.07% and 77.14%
same,Population Normal (%),[2],100%
same,Population Pyknosed Nuclei (%),[2],30.6% and 20.47%
same,Population Tubulin-Different-Phenotype (%),[2],24.27% and 42.15%
same,Total Cell Count,[2],183 and 171
same,Population Apoptotic (%),[3],11.11% and 9.52%
same,Population Fragmented Nuclei (%),[3],9.33% and 2.59%
same,Population Healthy Nuclei (%),[3],73.88% and 86.53%
same,Population Hoechst High Intensity Objects (%),[3],0%
same,Population Membrane Permeable-Phenotype (%),[3],3.54% and 0%
same,Population Mitochondria Different-Phenotype (%),[3],7.07% and 6.59%
same,Population Mitotic Cells (%),[3],88.89% and 90.48%
same,Population Normal (%),[3],100%
same,Population Pyknosed Nuclei (%),[3],16.79% and 10.88%
same,Population Tubulin-Different-Phenotype (%),[3],14.65% and 11.38%
same,Total Cell Count,[3],268 and 193
same,Population Apoptotic (%),[4],7.81% and 17.65%
same,Population Fragmented Nuclei (%),[4],13% and 8.14%
same,Population Healthy Nuclei (%),[4],55% and 72.09%
same,Population Hoechst High Intensity Objects (%),[4],0%
same,Population Membrane Permeable-Phenotype (%),[4],3.64% and 1.61%
same,Population Mitochondria Different-Phenotype (%),[4],14.55% and 32.26%
same,Population Mitotic Cells (%),[4],92.19% and 82.35%
same,Population Normal (%),[4],100%
same,Population Pyknosed Nuclei (%),[4],32% and 19.77%
same,Population Tubulin-Different-Phenotype (%),[4],37.27% and 46.77%
same,Total Cell Count,[4],200 and 172
same,Population Apoptotic (%),[5],15% and 35%
same,Population Fragmented Nuclei (%),[5],9.76% and 3.2%
same,Population Healthy Nuclei (%),[5],83.28% and 87.67%
same,Population Hoechst High Intensity Objects (%),[5],0%
same,Population Membrane Permeable-Phenotype (%),[5],1.26% and 2.6%
same,Population Mitochondria Different-Phenotype (%),[5],9.62% and 2.6%
same,Population Mitotic Cells (%),[5],85% and 65%
same,Population Normal (%),[5],100%
same,Population Pyknosed Nuclei (%),[5],6.97% and 9.13%
same,Population Tubulin-Different-Phenotype (%),[5],8.79% and 19.79%
same,Total Cell Count,[5],287 and 219
same,Population Apoptotic (%),[6],15% and 9.52%
same,Population Fragmented Nuclei (%),[6],10.91% and 9.6%
same,Population Healthy Nuclei (%),[6],70.91% and 78.53%
same,Population Hoechst High Intensity Objects (%),[6],0%
same,Population Membrane Permeable-Phenotype (%),[6],0.64% and 4.32%
same,Population Mitochondria Different-Phenotype (%),[6],20.51% and 13.67%
same,Population Mitotic Cells (%),[6],85% and 90.48%
same,Population Normal (%),[6],100%
same,Population Pyknosed Nuclei (%),[6],18.18% and 11.86%
same,Population Tubulin-Different-Phenotype (%),[6],28.21% and 56.83%
same,Total Cell Count,[6],220 and 177
